The text below walks through data of publication PMC7115577 (Peptides, 2005).

Holding throughout (assay type): cell-based
The subject of test [1] is human polymorphonuclear leukocytes (PMN). Description: Chemotaxis assay.
In test [2] the test system is isolated guinea pig ileum (GPI). Description: Potentiation of the BK-induced contraction of GPI. Conditions: analogue alone, cumulative GPI contraction curves. Put shortly:
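Guinea pig ileum strips (1.5 cm) suspended in Tyrode solution at 37 °C; isotonic contractions recorded under 500 mg resting tension. Concentration–response curves were built for the agonist, and pD2 was derived from them.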

The test system of another test is guinea pig ileum. Conditions: calyculin 100 nM, BK 20 nM, BPP9α 20 nM. Put shortly:
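Ileum segments (1.5 cm) in Tyrode at 37 °C, isotonic recording under 500 mg resting tension. The phosphatase inhibitor was added either at the peak of the BK contraction, before the potentiating peptide, or 1 min before the combined BK/peptide challenge, with washes between. Traces are from four to six separate experiments.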

On to `C[C@H](N[C@@H](CCc1ccccc1)C(=O)O)C(=O)N1[C@H](C(=O)O)C[C@@H]2CCC[C@@H]21` [ramiprilat], for which the “effect on migratory activity of the nonpeptide agonist FR190997” value in test [1] is given as “could not be accelerated”. In addition, in test [1] (BK 10^−7 M, ramiprilat 10 nM), the “migration index (MI) of BK in the presence of inhibitor” value is reported as 1.69 ± 0.26. As for “DArg-Arg-Pro-Hyp-Gly-Thi-Ser-Pro-ɛAbu(ßPh)-Arg”, the “pD2-value of enzymatically more stable BK analogue” value in test [2] turned out to be 6.65 ± 0.14. Consider `CC(C)C[C@H](NP(=O)(O)O[C@@H]1O[C@@H](C)[C@H](O)[C@@H](O)[C@H]1O)C(=O)N[C@@H](Cc1c[nH]c2ccccc12)C(=O)O` [phosphoramidon], for which, in test [1] (BK 10^−8 M, phosphoramidon 10^−7 M, 5 min preincubation), the “migration index (MI) of BK in the presence of inhibitor” value came to 1.19 ± 0.03. Turning to calyculin, the “influence on the potentiation of the BK-induced contraction” value in the test with guinea pig ileum is reported as “no influence”.
